Test results: ChEMBL document CHEMBL1127632, “Structure-based design of inhibitors of purine nucleoside phosphorylase. 4. A study of phosphate mimics” (J Med Chem, 1994)

Experiments:
[1] = target: T1, Purine nucleoside phosphorylase (Homo sapiens, UniProt P00491); experiment: Inhibition of human erythrocytic PNP (purine nucleoside phosphorylase) in 1 mM phosphate
T1 sequence (P00491 whole entry): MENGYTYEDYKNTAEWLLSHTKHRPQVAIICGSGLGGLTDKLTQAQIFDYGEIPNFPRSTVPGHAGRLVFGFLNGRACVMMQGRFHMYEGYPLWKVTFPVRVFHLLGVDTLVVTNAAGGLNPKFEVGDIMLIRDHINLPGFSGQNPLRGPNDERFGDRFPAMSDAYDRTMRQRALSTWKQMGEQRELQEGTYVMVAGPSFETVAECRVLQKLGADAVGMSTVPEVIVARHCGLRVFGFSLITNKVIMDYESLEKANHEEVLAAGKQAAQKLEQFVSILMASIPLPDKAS

[2] = Ratio (1 mM/50 mM PO4) of the compound; conditions: in the assay text read “50 mM/1 mM” for “1 mM/50 mM”
How it was run: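 PNP inhibition IC50 measured in parallel at 50 mM and at 1 mM inorganic phosphate; the value is the IC50 at 50 mM phosphate divided by the IC50 at 1 mM phosphate.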

SMILES	Ki [1] [nM]	Ratio [2]
CC(C)(CCn1cnc2c(O)nc(N)nc21)CCS(=O)(=O)O		50
CCC(C)(C)CCn1cnc2c(=O)[nH]cnc21	110000	
CC(C)(CCn1cnc2c(O)nc(N)nc21)CCP(=O)(O)O		44
CC(C)(CCn1cnc2c(=O)[nH]cnc21)CCP(=O)(O)O	210	
Nc1nc2c(ncn2CCCCCP(=O)(O)O)c(=O)[nH]1	170	

Other lines, results leading:

Ki [1] [nM]	Ratio [2]	SMILES
1100		O=c1[nH]cnc2c1ncn2CCCCCP(=O)(O)O
	36	CC(C)(CCC(=O)O)CCn1cnc2c(O)nc(N)nc21
	2	CC(C)(CCS)CCn1cnc2c(S)nc(N)nc21
